The source made the active and inactive calls.
Legend:
Plasmodium berghei [1] = assay: Antimalarial activity against blood schizont stage of Plasmodium berghei infected in mouse assessed as complete disease cure at 640 mg/kg measured 60 days post infection infection; assay type: functional, organism-based; parameters: dose 640 mg/kg
Summary of the method: (§1)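 Mice infected with blood-stage Plasmodium berghei, five animals per group, following the Osdene et al. method. Cures are the number of mice alive 60 days after infection. Deaths before day 6 are scored as toxic. Activity is read as the increase in mean survival time over untreated controls, and a group counts as active when its MST exceeds twice the control MST.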

Plasmodium berghei [2] = assay: Antimalarial activity against blood schizont stage of Plasmodium berghei infected in mouse assessed as complete disease cure at 320 mg/kg measured 60 days post infection infection; assay type: functional, organism-based; parameters: dose 320 mg/kg; summary of the method: as §1
Plasmodium berghei [3] = assay: Antimalarial activity against blood schizont stage of Plasmodium berghei infected in mouse assessed as mean survival days of host at 160 mg/kg (reference value: 6.1 days); assay type: functional
Plasmodium berghei [4] = assay: Antimalarial activity against blood schizont stage of Plasmodium berghei infected in mouse assessed as mean survival days of host at 80 mg/kg (reference value: 6.1 days); assay type: functional
Plasmodium berghei [5] = assay: Antimalarial activity against blood schizont stage of Plasmodium berghei infected in mouse assessed as mean survival days of host at 40 mg/kg (reference value: 6.1 days); assay type: functional
Plasmodium berghei [6] = assay: Antimalarial activity against blood schizont stage of Plasmodium berghei infected in mouse assessed as mean survival days of host at 20 mg/kg (reference value: 6.1 days); assay type: functional
Plasmodium cynomolgi [7] = assay: Antimalarial activity against sporozoite stage of Plasmodium cynomolgi infected in rhesus monkey assessed as radical curative activity at 0.125 mg/kg measured for 90 days; assay type: functional, organism-based; parameters: dose 0.125 mg/kg
Summary of the method: (§2)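 Rhesus monkeys infected by sporozoite inoculation of Plasmodium cynomolgi and dosed at the mg/kg levels given. Results are recorded as cures per number of animals, or as the day of relapse. An animal with no relapse within 90 days is counted as cured.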

Plasmodium cynomolgi [8] = assay: Antimalarial activity against sporozoite stage of Plasmodium cynomolgi infected in rhesus monkey assessed as radical curative activity at 0.5 mg/kg measured for 90 days; assay type: functional, organism-based; parameters: dose 0.5 mg/kg; summary of the method: as §2
Plasmodium berghei [9] = assay: Antimalarial activity against blood schizont stage of Plasmodium berghei infected in mouse assessed as mean survival days of host at 320 mg/kg (reference value: 6.1 days); assay type: functional
Plasmodium cynomolgi [10] = assay: Antimalarial activity against sporozoite stage of Plasmodium cynomolgi infected in rhesus monkey assessed as radical curative activity at 0.25 mg/kg measured for 90 days; assay type: functional, organism-based; parameters: dose 0.25 mg/kg; summary of the method: as §2
Plasmodium cynomolgi [11] = assay: Antimalarial activity against sporozoite stage of Plasmodium cynomolgi infected in rhesus monkey assessed as radical curative activity at 1 mg/kg measured for 90 days; assay type: functional, organism-based; parameters: dose 1 mg/kg; summary of the method: as §2
Plasmodium cynomolgi [12] = assay: Antimalarial activity against sporozoite stage of Plasmodium cynomolgi infected in rhesus monkey assessed as radical curative activity at 10 mg/kg measured for 90 days; assay type: functional, organism-based; parameters: dose 10 mg/kg; summary of the method: as §2
Plasmodium berghei [13] = assay: Antimalarial activity against blood schizont stage of Plasmodium berghei infected in mouse assessed as mean survival days of host at 640 mg/kg (reference value: 6.1 days); assay type: functional
Plasmodium cynomolgi [14] = assay: Antimalarial activity against sporozoite stage of Plasmodium cynomolgi infected in rhesus monkey assessed as radical curative activity at 0.75 mg/kg measured for 90 days; assay type: functional, organism-based; parameters: dose 0.75 mg/kg; summary of the method: as §2
Mus musculus [15] = assay: Toxicity in mouse infected with blood schizont stage of Plasmodium berghei assessed as mortality at 640 mg/kg measured prior to 6th day; assay type: organism-based; parameters: dose 640 mg/kg; conditions: in vivo
Summary of the method: (§3)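 In P. berghei-infected mice, five per group, deaths occurring before day 6 after infection are recorded as drug-toxic deaths.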

Mus musculus [16] = assay: Toxicity in mouse infected with blood schizont stage of Plasmodium berghei assessed as mortality at 320 mg/kg measured prior to 6th day; assay type: organism-based; parameters: dose 320 mg/kg; conditions: in vivo; summary of the method: as §3
Mus musculus [17] = assay: Toxicity in mouse infected with blood schizont stage of Plasmodium berghei assessed as mortality at 160 mg/kg measured prior to 6th day; assay type: organism-based; parameters: dose 160 mg/kg; conditions: in vivo; summary of the method: as §3

Row | Structure (SMILES) | Activity (Plasmodium berghei [1]) | Activity (Plasmodium berghei [2]) | Survival (Plasmodium berghei [3]) | Survival (Plasmodium berghei [4]) | Survival (Plasmodium berghei [5]) | Survival (Plasmodium berghei [6]) | Activity (Plasmodium cynomolgi [7]) | Activity (Plasmodium cynomolgi [8]) | Survival (Plasmodium berghei [9]) | Activity (Plasmodium cynomolgi [10]) | Activity (Plasmodium cynomolgi [11]) | Activity (Plasmodium cynomolgi [12]) | Survival (Plasmodium berghei [13]) | Activity (Plasmodium cynomolgi [14]) | Activity (Mus musculus [15]) | Activity (Mus musculus [16]) | Activity (Mus musculus [17])
1 | COc1cc(NC(C)CCCN)c2ncccc2c1Oc1ccc(F)cc1.O.O=C(O)CC(O)(CC(=O)O)C(=O)O (configuration not stated) | Active | Active | 8.9 days | 7.5 days | 5.7 days | 2.1 days | inactive | inactive |  |  |  |  |  |  |  |  | 
2 | COc1cc(NC(C)CCCN)c2ncccc2c1Oc1ccc(Cl)cc1 (configuration not stated) |  |  | 7.1 days | 5.5 days | 4.7 days | 0.7 days |  | Active | 8.1 days | inactive | Active | Active |  |  |  |  | 
3 | COc1cc(NC(C)CCCN)c2ncccc2c1Oc1ccccc1.O.O=P(O)(O)O (configuration not stated) |  |  | 5.1 days | 1.7 days | 1.5 days | 0.3 days |  |  | 7.5 days |  |  |  | 9.9 days |  |  |  | 
4 | COc1cc(NC(C)CCCN)c2ncccc2c1Oc1ccc(NC(C)=O)cc1 (configuration not stated) |  |  |  |  |  |  | inactive | inactive |  | inactive | inactive | inactive |  | inactive |  |  | 
5 | COc1cc(NC(C)CCCN)c2ncccc2c1 (configuration not stated) [PRIMAQUINE] |  |  |  | 9.4 days | 5 days | 4 days |  |  |  | inactive |  |  |  | Active | Toxic | Toxic | Toxic

From ChEMBL document CHEMBL3244096, “Modifications of primaquine as antimalarials. 1. 5-Phenoxy derivatives of primaquine” (J Med Chem, 1977)
